From ChEMBL document CHEMBL4513216, “Probing the Open Global Health Chemical Diversity Library for Multistage-Active Starting Points for Next-Generation Antimalarials” (ACS Infect Dis, 2020)

Assay: Toxicity liver stage against HepG2, at 10uM
Format: cell-based
Set-up: test concentration 10 uM, cell line HepG2-A16-CD81EGFP
Conditions: human, HepG2-A16-CD81EGFP cells; read-out: INHIBITION
In short: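 Uninfected HepG2-A16-CD81EGFP cells, 3 × 10^3 per well, 1536-well, plated on prespotted compound at 10 μM final, parasite-free screening media added to match infected plates; puromycin 10 μM positive, DMSO 0.5% negative; run in parallel with 48 h PbLuc assay at 37 °C, 5% CO2; viability by CellTiter-Glo luminescence, normalized to controls.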

SMILES	cytotoxicity at 10 µM
COC(=O)c1cccc(C(=O)N(C)Cc2cccc(O)c2)c1	9.85%
O=S(=O)(CC1CCCN1S(=O)(=O)C1CC1)c1ccccc1 (centres undefined)	-5.75%
Cc1ccc(CN2CCC3(CCCN3C(=O)C(C)C)CC2)o1	-5.9%
CN(C)C(=O)N1CCC2(CC1)C(=O)N(CC1CCOC1)c1ccccc12 (centres undefined)	6.68%
COc1ccc(OC)c(C2CC(=O)Nc3nc(N4CCOCC4)sc32)c1 (centres undefined)	14.3%
CNc1nc2c(s1)C(c1ccc(Cl)cc1Cl)CC(=O)N2 (centres undefined)	7%
O=C(c1cnc2ccc(Cl)cc2c1NCc1ccco1)N1CCCCC1	4.38%
CC(=O)N1CCN(c2ccc3ccc(C(=O)NC4CCCC4)cn23)CC1	8.15%
COCCNC(=O)Cn1cc2c(n1)c(C)nn2C(C)C	-6.24%
CNc1nnc(CCn2nc(C)c(Br)c2C)s1	2.83%
COc1c(C2CC(=O)Nc3[nH]ncc32)cc2c(c1OC)OCO2 (centres undefined)	3.66%
FC(F)(F)c1cc(C2CCCN(c3ncccn3)C2)n2ccnc2n1 (centres undefined)	10.4%
Cc1cc(O)n2nc(C3CCN(C(=O)c4ccccn4)CC3)cc2n1	-3.36%
CNC(=O)C1CN(C(=O)c2ccncc2)CCN(S(C)(=O)=O)C1 (centres undefined)	6.67%
c1cc(C2CN(C3CCCC3)C2)n[nH]1	4%
CS(=O)(=O)NCC(=O)NC1CCCN(c2ccccn2)C1 (centres undefined)	1.76%
CC1(C2CCN(CCCC(=O)O)CC2)CN(Cc2ccccc2)C(=O)O1 (centres undefined)	-21.9%
Fc1ccc(N2CCOC(Cc3cccnc3)C2)cc1 (centres undefined)	-16.3%
Cn1cc(C(=O)N2CCCC2c2[nH]ncc2C(N)=O)cn1 (centres undefined)	-7.05%
CCC(=O)N1CCC(Cc2ccccc2-c2ccncc2)(C(N)=O)C1 (centres undefined)	-25.3%
Cc1cnc(Nc2nccnc2C2CCN(C)CC2)s1	2.52%
Cn1cc(C2CCCN2C(=O)c2cnc(C3CC3)s2)cn1 (centres undefined)	-2.05%
CCCC(NC(=O)c1cnccn1)c1nnc2ccccn12 (centres undefined)	11.1%
CC(C(=O)N1CCOCC1)S(=O)(=O)Cc1nc(C(C)(C)C)no1 (centres undefined)	-3.82%
O=C(NC1CCc2nccn2C1)c1ccc(NC2CC2)nc1 (centres undefined)	9.93%
N#CC1(NC(=O)COc2cc(Cl)cc(Cl)c2)CCOCC1	-2.53%
CN1CC(NC(=O)Nc2cnn(-c3ccccc3Cl)c2)CCC1=O (centres undefined)	-1.54%

SMILES	cytotoxicity at 10 µM
CCN(C(=O)Cn1cc(NC(=O)C(C)(C)C)cn1)c1ccccc1	3.49%
CCC1CN(C(=O)Cc2coc(-c3ccccc3)n2)CCO1 (centres undefined)	3.06%
COC(=O)C(O)C1CCN(CCc2ccccn2)CC1 (centres undefined)	-7.64%
Cc1noc(C)c1CN1CCN(C(=O)C(C(C)C)n2cncn2)CC1 (centres undefined)	1.4%
COCC(NC(=O)c1cccnc1)c1cccc(C(F)(F)F)c1 (centres undefined)	-12.9%
COC(=O)c1ccoc1CN(C)Cc1cc(OC)c(OC)cc1C	-1.06%
CCN(Cc1nc2c(cnn2C)c(=O)[nH]1)c1cccc(C)c1C	1.66%
CCNC(=O)CNC(=O)Nc1c(F)cc(F)cc1-c1ccccc1	-7.55%
Cc1cnc(C(C)(C)NC(=O)NCc2ccon2)s1	-6.75%
CC(C)S(=O)(=O)N(C)C(=O)CCc1ccsc1	5.2%
CCN1CCC(CNC(=O)c2cc(Cl)c[nH]2)CC1	-9.4%
CCC(CC)CS(=O)(=O)NC(=O)C1CCC1	-6.8%
COCCNC(=O)NCCCOC1CCCc2ccccc21 (centres undefined)	11.7%
CN(C)C(=O)COc1ccccc1CN1CCOC2(CCCC2)C1	-4.8%
COc1ccc(NC(=O)NCc2cccc(N(C)C)n2)c(Cl)c1	21.8%
CCC(C)NS(=O)(=O)Cc1cccc(NC(=O)c2cc[nH]c2C)c1 (centres undefined)	3.77%
CC(C)n1nc(CN2CCCC2=O)c2c1CN(C(=O)c1ccc[nH]1)C2	5.39%
O=C([C@@H]1COC[C@H]2CN(C3CCCCC3)C[C@H]21)N1CCOCC1	-107%
Cc1ccc(C(=O)N2C[C@@H]3OCCN(CC4CCCC4)[C@@H]3C2)cn1	-76%
c1ccc(COC[C@@H]2CC[C@H]3[C@H](CCN3c3ncccn3)O2)nc1	-74.6%
N#CCCNC(=O)c1ccn(-c2ccc3ccccn23)n1	3.82%
CN(C)CCO[C@H]1CN(C(=O)c2ccc[nH]2)[C@@H]2COC[C@H]12	5.06%
CN(C)C(=O)N1CCC2(CC(=O)N(c3cccc(C#N)c3)C2)C1 (centres undefined)	3.33%
NC(=O)c1ccc(C2CCCN2C(=O)CCn2nnc3ccccc32)s1 (centres undefined)	3.92%
Cc1ncsc1CCC(=O)NC1CCN(c2ncccc2C#N)CC1	0.84%
COc1ccccc1OC1CCN(C(=O)c2cnc(C)cc2C)CC1	4.36%
CC1(C)CN(C(=O)c2ccccc2-n2cncn2)CC1(C)O (centres undefined)	-19.3%
